In ChEMBL document CHEMBL2406979, “Antitumor activity of 2-hydroxycinnamaldehyde for human colon cancer cells through suppression of β-catenin signaling” (J Nat Prod, 2013):
Active and inactive are the calls of the source. The calls are words filed in the database; no cut-off is given here.

Experiments:
[1] = system: HEK293; assay: Inhibition of Wnt/beta-catenin (unknown origin) signaling pathway expressed in HEK293 cells assessed as inhibition of TCF4 transcriptional activity at 5 to 40 uM after 24 hrs by TOPflash reporter gene assay; format: cell-based; conditions: Homo sapiens
Outline: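 HEK293 cells seeded at 1.5 × 10^4 per well and cotransfected (Lipofectamine 2000) with TOPflash luciferase reporter 0.1 μg, Renilla 0.005 μg for normalization, pcDNA β-catenin 0.02 μg and TCF4 expression vector 0.004 μg to activate Wnt; 24 h later treated with compound or solvent for 24 h; dual luciferase read-out, Renilla-normalized, relative to vehicle; triplicate.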

[2] = system: HCT-116; assay: Inhibition of Wnt/beta-catenin signaling pathway in human HCT116 cells assessed as downregulation of CCND1 mRNA expression at 5 to 10 uM after 12 hrs by real-time PCR analysis; format: cell-based
Outline: (§1)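 HCT116 cells treated 12 h. Total RNA by TRI reagent, reverse-transcribed, SYBR Green real-time PCR: 40 cycles of 95 °C 20 s, 56 °C 20 s, 72 °C 30 s. Fold change by 2^−ΔΔCT normalized to β-actin, relative to untreated control; quadruplicate.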

[3] = system: HCT-116; assay: Inhibition of Beta-catenin/TCF complex binding to DNA in human HCT116 cells at 5 to 10 uM after 30 mins by electrophoretic mobility shift assay; format: cell-based
Outline: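 HCT116 cells (1 × 10^6) treated 30 min. Nuclear extract made by NP-40 hypotonic lysis, then 420 mM NaCl hypertonic extraction; protein by Bradford. Binding: 8 μg nuclear protein with 1.5 pmol biotin-labeled TCF binding probe, 15 °C for 30 min, read by EMSA against vehicle-treated cells.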

[4] = system: HCT-116; assay: Inhibition of Wnt/beta-catenin codon 45 deletion mutant signaling pathway human HCT116 cells assessed as inhibition of TCF4 transcriptional activity after 24 hrs by TOPflash reporter gene assay; format: cell-based
Outline: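 HCT116 cells seeded at 1.5 × 10^4/well and lipofected after 24 h with 0.1 μg TOPflash (or FOPflash) plus 0.005 μg Renilla; no β-catenin/TCF4 added. Treated 24 h for 24 h. Dual luciferase, Renilla-normalized, relative to vehicle; means ± SD, n = 3, four separate determinations.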

[5] = system: HEK293; assay: Inhibition of Wnt/beta-catenin (unknown origin) signaling pathway expressed in HEK293 cells assessed as inhibition of TCF4 transcriptional activity at 5 to 40 uM after 24 hrs by FOPflash reporter gene assay; format: cell-based; conditions: Homo sapiens
Outline: (§2)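 HEK293 cells seeded at 1.5 × 10^4/well. After 24 h, lipofected with 0.1 μg TOPflash or FOPflash, 0.005 μg Renilla, 0.02 μg β-catenin and 0.004 μg TCF4 vectors. Treated 24 h after transfection for 24 h. Dual luciferase read-out, firefly normalized to Renilla, relative to vehicle; triplicate.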

[6] = system: HEK293; assay: Inhibition of Wnt/beta-catenin (unknown origin) signaling pathway expressed in HEK293 cells assessed as inhibition of TCF4 transcriptional activity after 24 hrs by TOPflash reporter gene assay; format: cell-based; conditions: Homo sapiens; outline: as §2
[7] = system: HCT-116; assay: Antitumor activity against human HCT116 cells xenografted in BALB/c-nu mouse assessed as tumor growth inhibition at 10 mg/kg, ip administered 3 times per week for 4 weeks measured every 2 to 3 days during treatment relative to control; format: functional; conditions: HCT-116, ip, route intraperitoneal, read-out: TGI
Outline: (§3)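 Female BALB/c-nu mice, 4−6 weeks old, acclimated one week, given 2 × 10^6 HCT116 cells sc in the flank. Dosing began near 100 mm3, about day 8; five mice per group. Dose in 0.5% Tween 80 in normal saline, 200 μL ip; controls got vehicle. Tumor volume by caliper = L × W × H/2. Study ended when control tumors averaged ~1300 mm3.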

[8] = system: Mus musculus; assay: (§4) In vivo inhibition of Wnt/beta-catenin signaling pathway in human HCT116 cells xenografted in BALB/c-nu mouse assessed as downregulation of Ki-67 expression at 10 to 20 mg/kg, ip administered 3 times per week measured after 4 weeks by hematoxylin staining-based inverted phase-contrast microscopic analysis; format: functional, organism-based; conditions: HCT-116
Outline: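 Immunohistochemistry on xenograft tumor sections from ip-dosed mice. Ki-67 detected with anti-Ki67 antibody and an LSAB+ HRP system. Sections counterstained with hematoxylin and photographed under an inverted phase-contrast microscope at 200×.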

[9] = system: Mus musculus; assay: as §4, with “beta-catenin” for “Ki-67”; format: functional, organism-based; conditions: HCT-116
[10] = system: Mus musculus; assay: as §4, with “cyclin D1” for “Ki-67”; format: functional, organism-based; conditions: HCT-116
[11] = system: Mus musculus; assay: In vivo inhibition of Wnt/beta-catenin signaling pathway in human HCT116 cells xenografted in BALB/c-nu mouse assessed as downregulation of survivin protein expression at 10 to 20 mg/kg, ip administered 3 times per week measured after 4 weeks by Western blot analysis; format: functional, organism-based; conditions: HCT-116
Outline: (§5)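 Part of each frozen xenograft tumor was thawed on ice and hand-homogenized in Complete Lysis Buffer. Protein was quantified and aliquots stored at −80 °C. Western blot: SDS-PAGE, PVDF transfer, ECL detection, compared with vehicle-treated tumors.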

[12] = system: Mus musculus; assay: In vivo inhibition of Wnt/beta-catenin signaling pathway in human HCT116 cells xenografted in BALB/c-nu mouse assessed as downregulation of CMYC protein expression at 10 to 20 mg/kg, ip administered 3 times per week measured after 4 weeks by Western blot analysis; format: functional, organism-based; conditions: HCT-116; outline: as §5
[13] = system: Mus musculus; assay: In vivo inhibition of Wnt/beta-catenin signaling pathway in human HCT116 cells xenografted in BALB/c-nu mouse assessed as downregulation of CCND1 protein expression at 10 to 20 mg/kg, ip administered 3 times per week measured after 4 weeks by Western blot analysis; format: functional, organism-based; conditions: HCT-116; outline: as §5
[14] = system: Mus musculus; assay: In vivo inhibition of Wnt/beta-catenin signaling pathway in human HCT116 cells xenografted in BALB/c-nu mouse assessed as downregulation of NKD1 mRNA expression at 10 to 20 mg/kg, ip administered 3 times per week measured after 4 weeks by real-time PCR analysis; format: functional, organism-based; conditions: HCT-116
Outline: (§6)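 Frozen tumors from ip-dosed HCT116 xenograft mice were extracted with TRI reagent and reverse-transcribed. SYBR Green real-time PCR run 40 cycles of 95/56/72 °C. Expression by 2^−ΔΔCT normalized to β-actin, relative to vehicle-treated controls; quadruplicate.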

[15] = system: Mus musculus; assay: In vivo inhibition of Wnt/beta-catenin signaling pathway in human HCT116 cells xenografted in BALB/c-nu mouse assessed as downregulation of PLAU mRNA expression at 10 to 20 mg/kg, ip administered 3 times per week measured after 4 weeks by real-time PCR analysis; format: functional, organism-based; conditions: HCT-116; outline: as §6
[16] = system: Mus musculus; assay: In vivo inhibition of Wnt/beta-catenin signaling pathway in human HCT116 cells xenografted in BALB/c-nu mouse assessed as downregulation of MMP7 mRNA expression at 10 to 20 mg/kg, ip administered 3 times per week measured after 4 weeks by real-time PCR analysis; format: functional, organism-based; conditions: HCT-116; outline: as §6
[17] = system: Mus musculus; assay: In vivo inhibition of Wnt/beta-catenin signaling pathway in human HCT116 cells xenografted in BALB/c-nu mouse assessed as downregulation of CMYC mRNA expression at 10 to 20 mg/kg, ip administered 3 times per week measured after 4 weeks by real-time PCR analysis; format: functional, organism-based; conditions: HCT-116; outline: as §6
[18] = system: Mus musculus; assay: In vivo inhibition of Wnt/beta-catenin signaling pathway in human HCT116 cells xenografted in BALB/c-nu mouse assessed as downregulation of CCND1 mRNA expression at 10 to 20 mg/kg, ip administered 3 times per week measured after 4 weeks by real-time PCR analysis; format: functional, organism-based; conditions: HCT-116; outline: as §6
[19] = system: Mus musculus; assay: Toxicity in BALB/c-nu mouse xenografted with human HCT116 cells assessed as change in body weight at 10 to 20 mg/kg, ip administered 3 times per week measured for 4 weeks; format: organism-based, HCT-116; set-up: dose 10-20 mg/kg, route intraperitoneal; conditions: in vivo, 672 h
Outline: (§7)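 Same HCT116 flank xenograft in female BALB/c-nu mice, five per group, dosed ip in 0.5% Tween 80/saline with vehicle controls. Toxicity was judged from lethality and body weight loss, with body weights tracked through the study.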

[20] = system: Mus musculus; assay: Toxicity in BALB/c-nu mouse xenografted with human HCT116 cells assessed as overt toxicity at 10 to 20 mg/kg, ip administered 3 times per week measured for 4 weeks; format: organism-based, HCT-116; set-up: dose 10-20 mg/kg, route intraperitoneal; conditions: in vivo, 672 h; outline: as §7
[21] = system: HCT-116; assay: Antitumor activity against human HCT116 cells xenografted in BALB/c-nu mouse assessed as tumor growth inhibition at 20 mg/kg, ip administered 3 times per week for 4 weeks measured every 2 to 3 days during treatment relative to control; format: functional; conditions: HCT-116, ip, route intraperitoneal, read-out: TGI; outline: as §3
[22] = system: HCT-116; assay: Cytotoxicity against human HCT116 cells assessed as growth inhibition after 72 hrs by SRB assay; format: functional, cell-based; conditions: HCT-116, 72 h
Outline: (§8)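 HCT116 cells seeded at 6 × 10^3/well and grown 24 h. Day-zero plates fixed; others exposed 24, 48 or 72 h. Fixed with 10% TCA, stained with 0.4% SRB in 1% acetic acid, dye taken up in 10 mM Tris pH 10.0, read at 515 nm. Proliferation % = (compound − day zero)/(control − day zero) × 100. IC50 by nonlinear regression; four determinations.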

[23] = system: HCT-116; assay: Cytotoxicity against human HCT116 cells assessed as growth inhibition after 48 hrs by SRB assay; format: functional, cell-based; conditions: HCT-116, 48 h; outline: as §8
[24] = system: HCT-116; assay: Cytotoxicity against human HCT116 cells assessed as growth inhibition after 24 hrs by SRB assay; format: functional, cell-based; conditions: HCT-116, 24 h; outline: as §8
[25] = system: HCT-116; assay: Cytotoxicity against human HCT116 cells assessed as growth inhibition after 24 to 72 hrs by SRB assay; format: functional, cell-based; outline: as §8
[26] = system: HCT-116; assay: Cytotoxicity against human HCT116 cells assessed as growth inhibition at 5 to 20 uM by SRB assay; format: functional, cell-based; conditions: TDE = time-dependent effect; outline: as §8
[27] = system: HCT-116; assay: Inhibition of Wnt/beta-catenin signaling pathway in human HCT116 cells assessed as downregulation of total beta-catenin protein expression at 5 to 10 uM after 24 to 48 hrs by Western blot analysis; format: cell-based
Outline: (§9)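 HCT116 cells treated 24 or 48 h. Lysed in RIPA buffer; equal protein run on 8−13% SDS-PAGE, blotted to PVDF, probed for β-catenin, c-myc and cyclin D1, detected by ECL. β-Actin served as internal standard; four determinations.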

[28] = system: HCT-116; assay: Inhibition of Wnt/beta-catenin signaling pathway in human HCT116 cells assessed as downregulation of CMYC protein expression at 5 to 10 uM after 24 to 48 hrs by Western blot analysis; format: cell-based; outline: as §9
[29] = system: HCT-116; assay: Inhibition of Wnt/beta-catenin signaling pathway in human HCT116 cells assessed as downregulation of CCND1 protein expression at 5 to 10 uM after 24 to 48 hrs by Western blot analysis; format: cell-based; outline: as §9
[30] = system: HCT-116; assay: Inhibition of Wnt/beta-catenin signaling pathway in human HCT116 cells assessed as downregulation of NKD1 mRNA expression at 5 to 10 uM after 12 hrs by real-time PCR analysis; format: cell-based; outline: as §1
[31] = system: HCT-116; assay: Inhibition of Wnt/beta-catenin signaling pathway in human HCT116 cells assessed as downregulation of DKK1 mRNA expression at 5 to 10 uM after 12 hrs by real-time PCR analysis; format: cell-based; outline: as §1
[32] = system: HCT-116; assay: Inhibition of Wnt/beta-catenin signaling pathway in human HCT116 cells assessed as downregulation of AXIN2 mRNA expression at 5 to 10 uM after 12 hrs by real-time PCR analysis; format: cell-based; outline: as §1
[33] = system: HCT-116; assay: Inhibition of Wnt/beta-catenin signaling pathway in human HCT116 cells assessed as downregulation of PLAU mRNA expression at 5 to 10 uM after 12 hrs by real-time PCR analysis; format: cell-based; outline: as §1
[34] = system: HCT-116; assay: Inhibition of Wnt/beta-catenin signaling pathway in human HCT116 cells assessed as downregulation of MMP7 mRNA expression at 5 to 10 uM after 12 hrs by real-time PCR analysis; format: cell-based; outline: as §1
[35] = system: HCT-116; assay: Inhibition of Wnt/beta-catenin signaling pathway in human HCT116 cells assessed as downregulation of CMYC mRNA expression at 5 to 10 uM after 12 hrs by real-time PCR analysis; format: cell-based; outline: as §1

COc1ccccc1/C=C/C=O
inhibition [1]: Active

O=C/C=C/c1ccccc1O [2-HYDROXYCINNAMALDEHYDE]
inhibition [2]: Active | inhibition [3]: Active | inhibition [4]: Dose-dependent effect | inhibition [5]: inactive | inhibition [6]: Dose-dependent effect | inhibition in vivo at 10 mg/kg [7]: 52% | inhibition [8]: Active | inhibition [9]: Active | inhibition [10]: Active | inhibition [11]: Active | inhibition [12]: Active | inhibition [13]: Active | inhibition [14]: Active | inhibition [15]: Active | inhibition [16]: Active | inhibition [17]: Active | inhibition [18]: Active | Activity [19]: Non-toxic | Activity [20]: Non-toxic | inhibition in vivo at 20 mg/kg [21]: 69% | IC50 [22]: 6.17 µM | IC50 [23]: 6.62 µM | IC50 [24]: 8.14 µM | Activity [25]: Dose-dependent effect | Activity [26]: tde | inhibition [27]: Active | inhibition [28]: Active | inhibition [29]: Active | inhibition [30]: Active | inhibition [31]: Active | inhibition [32]: Active | inhibition [33]: Active | inhibition [34]: Active | inhibition [35]: Active
